From ChEMBL document CHEMBL2203235, “Optimization of a natural product-based class of γ-secretase modulators” (J Med Chem, 2012)

Assays:
Mus musculus [1] = assay: Antialzheimer activity in CD1 mouse assessed as reduction in amyloid beta 40 level at 50 mg/kg, po QD for 5 days at 8 hrs post-last dose relative to vehicle-treated control; set-up: scale not given: the % may be the effect or the level left
[2] = Modulation of gamma secretase in CHO-2B7 cells assessed as reduction in amyloid beta 42 level after 5 hrs by MSD ELISA; type: cell-based; conditions: Cricetulus griseus, CHO-2B7, 5 h
[3] = Modulation of gamma secretase in CHO-2B7 cells assessed as reduction in amyloid beta 40 level after 5 hrs by MSD ELISA; type: cell-based; conditions: Cricetulus griseus, CHO-2B7, 5 h
Mus musculus [4] = assay: Antialzheimer activity in CD1 mouse assessed as reduction in amyloid beta 38 level at 10 mg/kg, po QD for 5 days at 8 hrs post-last dose relative to vehicle-treated control; set-up: scale not given: the % may be the effect or the level left
[5] = Inhibition of gamma secretase in CHO-2B7 cells assessed as reduction in total amyloid beta level after 5 hrs by MSD ELISA; type: cell-based; conditions: Cricetulus griseus, CHO-2B7, 5 h
Mus musculus [6] = assay: Antialzheimer activity in CD1 mouse assessed as reduction in amyloid beta 38 level at 30 mg/kg, po at 6 hrs relative to vehicle-treated control; type: functional; set-up: scale not given: the % may be the effect or the level left
In short: (§1)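 CD-1 mice received a single IP or PO dose (n = 12 per group) and were sampled at 6 h. Plasma and brain drug concentrations were measured in μM. Aβ42, Aβ40 and Aβ38 in brain homogenate are expressed as percent lowering versus vehicle. Statistical significance was assessed against vehicle.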

CHO [7] = assay: Modulation of gamma secretase in CHO cells expressing human APP assessed as amyloid beta (1 to 40) level at 2 uM after 6 hrs by LC/MS/MS analysis (reference value: 10.2 ng); type: cell-based; conditions: Cricetulus griseus
In short: (§2)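 Cells were treated at 3 μM or 2 μM. Secreted Aβ peptides (Aβ37, 38, 39, 40, 42) were quantified by immunoprecipitation followed by LC/MS/MS. Changes are expressed relative to vehicle-treated cells.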

Mus musculus [8] = assay: Antialzheimer activity in CD1 mouse assessed as reduction in amyloid beta 38 level at 100 mg/kg, po at 6 hrs relative to vehicle-treated control; type: functional; set-up: scale not given: the % may be the effect or the level left
In short: as §1

Mus musculus [9] = assay: Antialzheimer activity in CD1 mouse assessed as reduction in amyloid beta 42 level at 30 mg/kg, po at 6 hrs relative to vehicle-treated control; type: functional; set-up: scale not given: the % may be the effect or the level left
In short: as §1

CHO [10] = assay: Modulation of gamma secretase in CHO cells expressing human APP assessed as reduction amyloid beta (1 to 38) level at 2 uM after 6 hrs by LC/MS/MS analysis relative to control; type: cell-based; set-up: scale not given: the % may be the effect or the level left; conditions: Cricetulus griseus
In short: as §2

Mus musculus [11] = assay: Antialzheimer activity in CD1 mouse assessed as reduction in amyloid beta 40 level at 10 mg/kg, po QD for 5 days at 8 hrs post-last dose relative to vehicle-treated control; set-up: scale not given: the % may be the effect or the level left
CHO [12] = assay: Modulation of gamma secretase in CHO cells expressing human APP assessed as increase in amyloid beta (1 to 37) level at 2 uM after 6 hrs by LC/MS/MS analysis relative to control; type: cell-based; conditions: Cricetulus griseus
In short: as §2

SUP-T1 = assay: Inhibition of notch-mediated NICD release in human SUP-T1 cells at 4 uM after 18 hrs by immunoblotting assay; type: cell-based
Mus musculus [13] = assay: Antialzheimer activity in CD1 mouse assessed as reduction in amyloid beta 42 level at 100 mg/kg, po at 6 hrs relative to vehicle-treated control; type: functional; set-up: scale not given: the % may be the effect or the level left
In short: as §1

Mus musculus [14] = assay: Antialzheimer activity in CD1 mouse assessed as reduction in amyloid beta 40 level at 30 mg/kg, po at 6 hrs relative to vehicle-treated control; type: functional; set-up: scale not given: the % may be the effect or the level left
In short: as §1

Mus musculus [15] = assay: Antialzheimer activity in CD1 mouse assessed as reduction in amyloid beta 38 level at 50 mg/kg, po QD for 5 days at 8 hrs post-last dose relative to vehicle-treated control; set-up: scale not given: the % may be the effect or the level left
CHO [16] = assay: Modulation of gamma secretase in CHO cells expressing human APP assessed as increase in amyloid beta (1 to 39) level at 2 uM after 6 hrs by LC/MS/MS analysis relative to control; type: cell-based; conditions: Cricetulus griseus
In short: as §2

CHO [17] = assay: Modulation of gamma secretase in CHO cells expressing human APP assessed as reduction in amyloid beta (1 to 42) level at 2 uM after 6 hrs by LC/MS/MS analysis relative to control; type: cell-based; set-up: scale not given: the % may be the effect or the level left; conditions: Cricetulus griseus
In short: as §2

[18] = Modulation of gamma secretase in CHO-2B7 cells assessed as reduction in amyloid beta 38 level after 5 hrs by MSD ELISA; type: cell-based; conditions: Cricetulus griseus, CHO-2B7, 5 h
Mus musculus [19] = assay: Antialzheimer activity in CD1 mouse assessed as reduction in amyloid beta 42 level at 10 mg/kg, po QD for 5 days at 8 hrs post-last dose relative to vehicle-treated control; set-up: scale not given: the % may be the effect or the level left
Mus musculus [20] = assay: Antialzheimer activity in CD1 mouse assessed as reduction in amyloid beta 40 level at 100 mg/kg, po at 6 hrs relative to vehicle-treated control; type: functional; set-up: scale not given: the % may be the effect or the level left
In short: as §1

[21] = Ratio of drug uptake in brain to plasma in P-gp knockout mouse at 10 mg/kg, ip at 6 hrs; type: ADME, organism-based; set-up: dose 10 mg/kg, route intraperitoneal; conditions: brain and plasma, read-out: BPR
In short: (§3)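 Dosing was 10 mg/kg IP in MDR1 (P-gp) knockout mice and, identically, in wild-type FVB mice. Brain and plasma levels were taken 6 h after dosing to give a brain-to-plasma ratio.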

[22] = Plasma concentration in CD1 mouse at 1 mg/kg, iv at 6 hrs
[23] = Ratio of drug uptake in brain to plasma in FVB mouse at 10 mg/kg, ip at 6 hrs; type: ADME, organism-based; set-up: dose 10 mg/kg, route intraperitoneal; conditions: brain and plasma, read-out: BPR
In short: as §3

[24] = Drug uptake in CD1 mouse brain at 1 mg/kg, iv at 6 hrs
Liver microsomes = assay: Metabolic stability in human liver microsomes at 1 uM after 60 mins by LC/MS/MS analysis; conditions: 1 h
[25] = Ratio of drug uptake in brain to plasma in CD1 mouse at 1 mg/kg, iv at 6 hrs; conditions: brain and plasma

**Q.** Which Activity (Mus musculus [1]) does the source give for `CCO[C@@H]([C@H]1C[C@@H](C)[C@H]2[C@H](O1)[C@H](O)[C@@]1(C)[C@@H]3CC[C@H]4C(C)(C)[C@@H](O[C@H]5CN(C6CN(C)C6)CCO5)CC[C@@]45C[C@@]35CC[C@]21C)C(C)(C)O` here?
**A.** 10%

**Q.** What about the IC50 [2] of the same compound?
**A.** 0.1 µM

**Q.** What about the IC50 [3] of the same compound?
**A.** 2.1 µM

**Q.** What about the Activity (Mus musculus [4]) of the same compound?
**A.** 13%

**Q.** What about the IC50 [5] of the same compound?
**A.** 14 µM

**Q.** What about the Activity (Mus musculus [6]) of the same compound?
**A.** 16%

**Q.** And the Activity (CHO [7])?
**A.** 11.4 ng

**Q.** And the Activity (Mus musculus [8])?
**A.** 31%

**Q.** And the Activity (Mus musculus [9])?
**A.** 16%

**Q.** What about the Activity (CHO [10]) of the same compound?
**A.** 33%

**Q.** What about the Activity (Mus musculus [11]) of the same compound?
**A.** 7%

**Q.** And the Activity (CHO [12])?
**A.** 380%

**Q.** And the inhibition (SUP-T1)?
**A.** 0%

**Q.** What about the Activity (Mus musculus [13]) of the same compound?
**A.** 26%

**Q.** What about the Activity (Mus musculus [14]) of the same compound?
**A.** 9%

**Q.** And the Activity (Mus musculus [15])?
**A.** 38%

**Q.** And the Activity (CHO [16])?
**A.** 530%

**Q.** What about the Activity (CHO [17]) of the same compound?
**A.** 83%

**Q.** What about the IC50 [18] of the same compound?
**A.** 0.16 µM

**Q.** And the Activity (Mus musculus [19])?
**A.** 9%

**Q.** And the Activity (Mus musculus [20])?
**A.** 15%

**Q.** What does the source list for `CC(C)[C@@H](OC(=O)N1CCC1)[C@H]1C[C@@H](C)[C@H]2[C@H](O1)[C@H](O)[C@@]1(C)[C@@H]3CC[C@H]4C(C)(C)[C@@H](OC(=O)N(C)C5CN(C)C5)CC[C@@]45C[C@@]35CC[C@]21C`?
**A.** IC50 [2]: 0.091 µM; IC50 [3]: 5.4 µM; Kp at 6 h [21]: 3.1; concentration at 6 h [22]: 274 nM; Kp at 6 h [23]: 0.035; concentration at 6 h [24]: 11 nM; Stability (Liver microsomes): Stable; Kp at 6 h [25]: 0.04
